This passage reports inhibition and IC50 results from ChEMBL document CHEMBL1131033, “Selective endothelin A receptor antagonists. 4. Discovery and structure-activity relationships of stilbene acid and alcohol derivatives” (J Med Chem, 1998).

For the first assay, the target named is T1, Endothelin-1 receptor (Rattus norvegicus) (UniProt P26684).
T1 sequence (whole entry): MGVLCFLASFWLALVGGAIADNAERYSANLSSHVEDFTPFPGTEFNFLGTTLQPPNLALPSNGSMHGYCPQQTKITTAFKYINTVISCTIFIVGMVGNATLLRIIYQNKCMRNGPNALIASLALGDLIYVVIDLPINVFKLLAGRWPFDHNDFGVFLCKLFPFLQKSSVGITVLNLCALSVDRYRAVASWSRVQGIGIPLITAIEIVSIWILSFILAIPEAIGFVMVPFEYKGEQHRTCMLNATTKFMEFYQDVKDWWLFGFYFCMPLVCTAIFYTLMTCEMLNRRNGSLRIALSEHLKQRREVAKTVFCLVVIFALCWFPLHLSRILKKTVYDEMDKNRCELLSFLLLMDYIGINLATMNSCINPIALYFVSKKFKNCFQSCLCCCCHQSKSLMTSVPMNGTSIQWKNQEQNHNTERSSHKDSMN
Description: Concentration required to inhibit 50% Et-1 binding to Endothelin A receptor in rat A-10 cells. The assay is classed as cell-based. More on the design: concentration or dose not given beside the values. Conditions: A10; concentration not given here. The essentials: (§1)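 Rat aortic smooth muscle A10 cells grown to confluence in DMEM with 10% FBS, harvested, and frozen. Nonspecific binding defined with 500 nM unlabeled ET-1. Bound ligand separated by vacuum filtration and gamma-counted. IC50 from curve fitting, usually in duplicate.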
Turning to `COC/C(=C/c1cc(OCc2ccsc2)ccc1C#N)c1ccccc1C`, the inhibition (commonly how much of the control response was suppressed) was < 20%.

`COc1ccc(C#N)c(/C=C(/C(=O)O)c2ccccc2)c1`: the inhibition was < 20%. On the same count and under the same terms, with `COc1ccc(/C(=C\c2cc(OCc3ccsc3)ccc2C#N)C(=O)O)cc1` the figure was < 20%. Turning to `Nc1ccc(OCc2ccsc2)cc1/C=C(/C(=O)O)c1ccccc1F`, the inhibition was < 20%.

The next assay addresses T2, Endothelin-1 receptor (Rattus norvegicus, UniProt P26684).
T2 sequence (P26684 whole entry): T1 sequence (whole entry)
Put plainly: Concentration required to inhibit 50% Et-1 binding to endothelin A receptor in rat A-10 cells. The class given is cell-based, A10.
Details: not given
In outline:
as §1
As to `O=C(O)/C(=C/c1cccc(OCc2ccccc2)c1)c1ccccc1`, the 50% inhibitory concentration (IC50) (commonly the concentration needed to halve the response being measured) was found to be 6000 nM.

Turning to `O=[N+]([O-])c1ccc(OCc2ccsc2)cc1/C=C(/CO)c1ccccc1Cl`, the half-maximal inhibitory concentration (IC50) is 400 nM.

The molecule `OC/C(=C/c1cc(OCc2ccsc2)ccc1Br)c1ccccc1` returned a concentration for half-maximal inhibition (IC50) of 2100 nM. Still for that read-out and setting: the figure for `O=C(O)/C(=C/c1cc(OCc2ccsc2)ccc1[N+](=O)[O-])c1c(F)cccc1Cl` is 2000 nM; for `O=C(O)CC/C(=C/c1cccc(OCc2ccccc2)c1)c1ccccc1` it is 5300 nM; for `Cc1ccccc1/C(=C\c1cc(OCc2ccsc2)ccc1C#N)CO` it is 300 nM. For the molecule `N#Cc1ccc(OCc2ccsc2)cc1/C=C(/CO)c1ccccc1`, the IC50 was 800 nM.

The molecule `Cc1ccccc1/C(=C\c1cc(OCc2ccsc2)ccc1C#N)C(=O)O` displayed a concentration for half-maximal inhibition (IC50) of 300 nM. The molecule `N#Cc1ccc(OCc2cccnc2)cc1/C=C(/C(=O)O)c1ccccc1` registered a half-inhibitory concentration (IC50) of 150 nM. The molecule `O=C(O)/C(=C/c1cc(OCc2ccsc2)ccc1[N+](=O)[O-])c1ccccc1Cl` returned an IC50 of 1300 nM.

Consider `O=[N+]([O-])c1ccc(OCc2ccsc2)cc1/C=C(/CO)c1ccccc1`, for which the IC50 is 1400 nM. Same read-out and setting: with `N#Cc1ccc(OCc2ccc3c(c2)OCO3)cc1/C=C(/C(=O)O)c1ccccc1` the figure was 1300 nM. Turning to `N#Cc1ccc(OCc2ccsc2)cc1/C=C(/C(=O)O)c1ccc2c(c1)OCO2`, the half-inhibitory concentration (IC50) came out at 200 nM. In turn, `O=C(O)CCC(Oc1cccc(OCc2ccccc2)c1)c1ccccc1` (stereo not given) registered a concentration for half-maximal inhibition (IC50) of 2000 nM. In turn, `O=C(O)/C(=C/c1cc(OCc2ccsc2)ccc1[N+](=O)[O-])c1ccccc1F` had an IC50 of 600 nM. The same measure, in the same setting: with `O=C(O)/C(=C/c1cc(OCc2ccsc2)ccc1[N+](=O)[O-])c1ccccc1` the figure was 500 nM. Same read-out and setting: the figure for `O=C(O)/C(=C/c1cc(OCc2ccsc2)ccc1Br)c1ccccc1` is 700 nM.

Regarding `N#Cc1ccc(OCc2ccsc2)cc1/C=C(/CCC(=O)O)c1ccccc1`, the half-inhibitory concentration (IC50) worked out at 700 nM. As for `O=C(O)/C(=C/c1cc(OCc2ccccc2)ccc1[N+](=O)[O-])c1ccccc1`, the half-maximal inhibitory concentration (IC50) was found to be 600 nM. In turn, `N#Cc1ccc(OCc2ccsc2)cc1/C=C(/C(=O)O)c1ccccc1Cl` came in with a half-inhibitory concentration (IC50) of 200 nM. The same measure, in the same setting: with `COc1cccc(/C(=C\c2cc(OCc3ccsc3)ccc2C#N)C(=O)O)c1` the figure was 1100 nM.
